# Experimental data: ChEMBL document CHEMBL1926631, “N⁴-Aryl-6-substitutedphenylmethyl-7H-pyrrolo[2,3-d]pyrimidine-2,4-diamines as receptor tyrosine kinase inhibitors” (Bioorg Med Chem, 2012)
# Target: Vascular endothelial growth factor receptor 1 (Homo sapiens, UniProt P17948)
# Experiment: Inhibition of VEGFR1 tyrosine kinase activity in VEGF-stimulated human A498 cells after 60 mins by ELISA
# Type: cell-based
# Conditions: not given
# Outline: (§1)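 Lysed in ice-cold TBS/0.05% triton with protease and phosphatase inhibitors, heat/ethanol-fixed. Total phosphotyrosine read by HRP anti-phosphotyrosine with luminol chemiluminescence.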
# Vascular endothelial growth factor receptor 1, sequence (P17948 whole entry): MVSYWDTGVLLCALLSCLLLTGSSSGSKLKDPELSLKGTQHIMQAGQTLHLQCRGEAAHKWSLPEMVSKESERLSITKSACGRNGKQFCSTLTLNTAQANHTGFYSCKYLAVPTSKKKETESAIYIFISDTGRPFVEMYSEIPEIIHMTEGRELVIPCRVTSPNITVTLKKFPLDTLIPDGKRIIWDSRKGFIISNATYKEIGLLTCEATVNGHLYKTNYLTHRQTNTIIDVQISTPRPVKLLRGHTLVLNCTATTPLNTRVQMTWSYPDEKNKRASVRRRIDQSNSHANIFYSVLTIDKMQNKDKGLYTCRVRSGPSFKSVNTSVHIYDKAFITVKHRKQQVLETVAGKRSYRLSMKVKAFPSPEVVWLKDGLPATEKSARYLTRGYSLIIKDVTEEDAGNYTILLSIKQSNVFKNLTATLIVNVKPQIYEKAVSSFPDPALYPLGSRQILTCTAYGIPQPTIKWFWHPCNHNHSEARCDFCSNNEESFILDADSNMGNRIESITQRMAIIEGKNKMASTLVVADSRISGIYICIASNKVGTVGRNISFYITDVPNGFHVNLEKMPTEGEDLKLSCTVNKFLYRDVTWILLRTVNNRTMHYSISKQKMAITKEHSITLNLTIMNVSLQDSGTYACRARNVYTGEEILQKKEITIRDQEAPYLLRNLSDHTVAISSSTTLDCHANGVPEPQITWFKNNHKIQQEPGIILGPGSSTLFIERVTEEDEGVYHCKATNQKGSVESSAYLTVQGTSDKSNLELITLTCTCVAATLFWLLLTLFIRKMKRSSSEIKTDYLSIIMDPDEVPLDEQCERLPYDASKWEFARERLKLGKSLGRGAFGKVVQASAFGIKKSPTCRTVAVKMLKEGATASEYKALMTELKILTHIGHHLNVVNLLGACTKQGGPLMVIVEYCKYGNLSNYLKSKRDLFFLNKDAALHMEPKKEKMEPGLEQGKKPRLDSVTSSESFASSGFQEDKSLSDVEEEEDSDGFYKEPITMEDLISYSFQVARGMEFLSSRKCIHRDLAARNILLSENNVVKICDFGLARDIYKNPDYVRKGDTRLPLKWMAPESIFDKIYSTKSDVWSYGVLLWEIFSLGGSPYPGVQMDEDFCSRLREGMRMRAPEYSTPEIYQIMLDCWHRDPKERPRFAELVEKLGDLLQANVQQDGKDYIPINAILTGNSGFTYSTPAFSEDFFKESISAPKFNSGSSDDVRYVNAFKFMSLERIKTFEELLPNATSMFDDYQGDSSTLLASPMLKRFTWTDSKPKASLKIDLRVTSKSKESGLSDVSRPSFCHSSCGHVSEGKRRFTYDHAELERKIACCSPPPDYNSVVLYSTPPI
row,IC50,SMILES
1,45.9 µM,Cc1ccccc1Cc1cc2c(Nc3ccc(Cl)cc3)nc(N)nc2[nH]1
2,> 200 µM,Nc1nc(Nc2ccc(Cl)cc2)c2cc(Cc3cccc4ccccc34)[nH]c2n1
3,16 µM,Cc1ccccc1Cc1cc2c(Nc3ccc(Cl)cc3F)nc(N)nc2[nH]1
4,186 µM,COc1ccc(OC)c(Cc2cc3c(Nc4ccc(Cl)cc4F)nc(N)nc3[nH]2)c1
5,15.2 µM,COc1ccc(OC)c(Cc2cc3c(Nc4ccc(Cl)cc4)nc(N)nc3[nH]2)c1
6,> 200 µM,Nc1nc(Nc2ccc(Cl)cc2F)c2cc(Cc3cccc4ccccc34)[nH]c2n1

# Target: T1, Vascular endothelial growth factor receptor 2 (Homo sapiens, UniProt P35968)
# T1 sequence (P35968 whole entry): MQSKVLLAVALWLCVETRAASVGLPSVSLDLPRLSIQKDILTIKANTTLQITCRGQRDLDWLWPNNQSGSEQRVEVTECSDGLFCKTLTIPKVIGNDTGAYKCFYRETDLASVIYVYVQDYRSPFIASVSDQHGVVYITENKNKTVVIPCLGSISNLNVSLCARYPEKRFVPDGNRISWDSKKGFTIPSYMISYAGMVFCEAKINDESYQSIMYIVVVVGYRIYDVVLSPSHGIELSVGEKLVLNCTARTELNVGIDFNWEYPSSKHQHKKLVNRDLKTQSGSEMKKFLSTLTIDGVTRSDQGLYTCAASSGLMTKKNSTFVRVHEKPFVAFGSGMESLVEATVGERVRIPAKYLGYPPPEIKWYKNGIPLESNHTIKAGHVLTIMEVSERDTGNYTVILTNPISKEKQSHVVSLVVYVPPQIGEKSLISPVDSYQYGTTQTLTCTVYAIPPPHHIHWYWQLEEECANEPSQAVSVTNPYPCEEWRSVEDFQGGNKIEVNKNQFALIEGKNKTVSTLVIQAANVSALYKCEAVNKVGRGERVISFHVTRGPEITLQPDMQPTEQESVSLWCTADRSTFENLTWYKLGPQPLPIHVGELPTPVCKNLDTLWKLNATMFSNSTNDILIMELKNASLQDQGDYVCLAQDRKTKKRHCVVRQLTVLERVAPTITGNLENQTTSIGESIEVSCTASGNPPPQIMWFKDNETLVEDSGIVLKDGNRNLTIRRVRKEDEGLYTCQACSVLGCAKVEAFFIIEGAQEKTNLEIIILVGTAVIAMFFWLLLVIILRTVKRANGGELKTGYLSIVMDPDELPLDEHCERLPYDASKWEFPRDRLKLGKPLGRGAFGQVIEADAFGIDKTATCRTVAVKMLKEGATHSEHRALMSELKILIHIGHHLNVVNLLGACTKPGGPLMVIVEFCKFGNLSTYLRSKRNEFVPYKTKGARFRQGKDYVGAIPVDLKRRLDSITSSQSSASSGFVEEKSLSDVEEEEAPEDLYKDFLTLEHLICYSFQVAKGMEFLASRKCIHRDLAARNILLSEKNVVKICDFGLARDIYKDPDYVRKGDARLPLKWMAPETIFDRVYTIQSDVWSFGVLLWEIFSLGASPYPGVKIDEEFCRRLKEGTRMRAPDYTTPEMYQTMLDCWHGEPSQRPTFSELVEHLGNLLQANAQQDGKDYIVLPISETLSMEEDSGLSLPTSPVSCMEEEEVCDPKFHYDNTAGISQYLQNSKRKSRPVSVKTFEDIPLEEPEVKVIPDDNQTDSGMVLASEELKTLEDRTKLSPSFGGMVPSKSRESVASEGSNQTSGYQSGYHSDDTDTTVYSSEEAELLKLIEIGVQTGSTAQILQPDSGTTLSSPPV
# Experiment: Inhibition of VEGFR2 tyrosine kinase activity in VEGF-stimulated human U251 cells after 60 mins by ELISA
# Type: cell-based, U-251
# Conditions: not given
row,IC50,SMILES
1,45.4 µM,Cc1ccccc1Cc1cc2c(Nc3ccc(Cl)cc3)nc(N)nc2[nH]1
2,32.1 µM,Nc1nc(Nc2ccc(Cl)cc2)c2cc(Cc3cccc4ccccc34)[nH]c2n1
3,29.8 µM,Cc1ccccc1Cc1cc2c(Nc3ccc(Cl)cc3F)nc(N)nc2[nH]1
4,0.62 µM,COc1ccc(OC)c(Cc2cc3c(Nc4cccc(Br)c4)nc(N)nc3[nH]2)c1
5,0.1 µM,COc1ccc(OC)c(Cc2cc3c(Nc4ccc(Cl)cc4F)nc(N)nc3[nH]2)c1
6,56.7 µM,COc1ccc(OC)c(Cc2cc3c(Nc4ccc(Cl)cc4)nc(N)nc3[nH]2)c1
7,0.48 µM,Nc1nc(Nc2ccc(Cl)cc2F)c2cc(Cc3cccc4ccccc34)[nH]c2n1

# Tested on: A-431
# Experiment: Cytotoxicity against EGFR overexpressing human A431 after 12 hrs by cyquant DNA dye-based fluorescence method
# Type: functional, cell-based
# Conditions: A-431, 12 h
row,SMILES,IC50
1,Cc1ccccc1Cc1cc2c(Nc3ccc(Cl)cc3)nc(N)nc2[nH]1,5.6 µM
2,Cc1ccccc1Cc1cc2c(Nc3ccc(Cl)cc3F)nc(N)nc2[nH]1,> 200 µM
3,COc1ccc(OC)c(Cc2cc3c(Nc4cccc(Br)c4)nc(N)nc3[nH]2)c1,> 50 µM
4,COc1ccc(OC)c(Cc2cc3c(Nc4ccc(Cl)cc4F)nc(N)nc3[nH]2)c1,13.4 µM
5,COc1ccc(OC)c(Cc2cc3c(Nc4ccc(Cl)cc4)nc(N)nc3[nH]2)c1,5.8 µM
6,Nc1nc(Nc2ccc(Cl)cc2F)c2cc(Cc3cccc4ccccc34)[nH]c2n1,46.7 µM

# Target: Epidermal growth factor receptor (Homo sapiens, UniProt P00533)
# Sequence (P00533 whole entry): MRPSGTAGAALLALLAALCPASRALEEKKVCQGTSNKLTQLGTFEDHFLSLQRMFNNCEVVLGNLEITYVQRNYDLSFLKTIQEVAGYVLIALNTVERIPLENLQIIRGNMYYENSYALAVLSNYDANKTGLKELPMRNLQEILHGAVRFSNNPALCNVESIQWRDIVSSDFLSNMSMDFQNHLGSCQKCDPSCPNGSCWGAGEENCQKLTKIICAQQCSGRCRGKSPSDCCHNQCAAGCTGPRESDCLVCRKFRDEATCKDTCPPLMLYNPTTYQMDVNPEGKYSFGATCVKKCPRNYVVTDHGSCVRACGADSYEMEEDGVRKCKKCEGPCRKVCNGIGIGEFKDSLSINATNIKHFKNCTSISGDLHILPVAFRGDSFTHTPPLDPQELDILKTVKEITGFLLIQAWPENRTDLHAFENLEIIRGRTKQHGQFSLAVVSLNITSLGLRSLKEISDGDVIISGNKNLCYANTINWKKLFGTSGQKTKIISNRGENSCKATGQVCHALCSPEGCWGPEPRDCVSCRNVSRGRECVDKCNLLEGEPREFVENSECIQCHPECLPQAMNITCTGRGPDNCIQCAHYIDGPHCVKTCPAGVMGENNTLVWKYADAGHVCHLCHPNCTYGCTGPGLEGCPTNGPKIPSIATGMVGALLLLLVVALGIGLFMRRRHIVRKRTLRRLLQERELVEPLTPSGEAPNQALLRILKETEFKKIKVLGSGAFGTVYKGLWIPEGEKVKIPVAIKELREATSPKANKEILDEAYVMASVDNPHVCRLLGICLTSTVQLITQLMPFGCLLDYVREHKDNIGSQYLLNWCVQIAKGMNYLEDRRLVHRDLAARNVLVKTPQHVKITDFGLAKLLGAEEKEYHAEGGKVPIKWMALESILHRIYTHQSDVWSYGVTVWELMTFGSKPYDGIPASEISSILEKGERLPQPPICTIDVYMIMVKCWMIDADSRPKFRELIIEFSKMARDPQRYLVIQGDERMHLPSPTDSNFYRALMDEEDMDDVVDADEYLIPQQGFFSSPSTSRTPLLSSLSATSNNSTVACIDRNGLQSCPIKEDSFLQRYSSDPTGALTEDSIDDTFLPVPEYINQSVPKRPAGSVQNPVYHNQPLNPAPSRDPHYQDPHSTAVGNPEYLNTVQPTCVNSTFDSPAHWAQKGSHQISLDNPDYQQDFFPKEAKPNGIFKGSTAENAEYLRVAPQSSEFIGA
# Experiment: Inhibition of EGFR tyrosine kinase activity in EGF-stimulated human A431 cells after 60 mins by ELISA
# Type: cell-based, A-431
# Conditions: not given
row,IC50,SMILES
1,0.24 µM,Cc1ccccc1Cc1cc2c(Nc3ccc(Cl)cc3)nc(N)nc2[nH]1
2,> 200 µM,Cc1ccccc1Cc1cc2c(Nc3ccc(Cl)cc3F)nc(N)nc2[nH]1
3,113 µM,COc1ccc(OC)c(Cc2cc3c(Nc4ccc(Cl)cc4F)nc(N)nc3[nH]2)c1
4,> 200 µM,COc1ccc(OC)c(Cc2cc3c(Nc4ccc(Cl)cc4)nc(N)nc3[nH]2)c1
5,> 200 µM,Nc1nc(Nc2ccc(Cl)cc2F)c2cc(Cc3cccc4ccccc34)[nH]c2n1

# Target: T1, Vascular endothelial growth factor receptor 2
# Experiment: Ratio of semaxanib IC50 to compound IC50 for VEGFR2 tyrosine kinase activity in VEGF-stimulated human U251 cells
# Type: cell-based
# Conditions: U-251
# Outline: (§2)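 U251 cells, which naturally express high VEGFR-2, were grown to 60–75% confluence, kept 18 h serum-free, then pre-treated 60 min with 0.10–333 μM inhibitor before 100 ng/mL VEGF for 10 min. Total tyrosine phosphorylation was read by fixed-cell HRP-anti-phosphotyrosine ELISA with luminol luminescence, as % of growth factor alone.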
row,Ratio IC50,SMILES
1,120,COc1ccc(OC)c(Cc2cc3c(Nc4ccc(Cl)cc4F)nc(N)nc3[nH]2)c1
2,25,Nc1nc(Nc2ccc(Cl)cc2F)c2cc(Cc3cccc4ccccc34)[nH]c2n1

# Target: Platelet-derived growth factor receptor beta (Homo sapiens, UniProt P09619)
# Sequence (P09619 whole entry): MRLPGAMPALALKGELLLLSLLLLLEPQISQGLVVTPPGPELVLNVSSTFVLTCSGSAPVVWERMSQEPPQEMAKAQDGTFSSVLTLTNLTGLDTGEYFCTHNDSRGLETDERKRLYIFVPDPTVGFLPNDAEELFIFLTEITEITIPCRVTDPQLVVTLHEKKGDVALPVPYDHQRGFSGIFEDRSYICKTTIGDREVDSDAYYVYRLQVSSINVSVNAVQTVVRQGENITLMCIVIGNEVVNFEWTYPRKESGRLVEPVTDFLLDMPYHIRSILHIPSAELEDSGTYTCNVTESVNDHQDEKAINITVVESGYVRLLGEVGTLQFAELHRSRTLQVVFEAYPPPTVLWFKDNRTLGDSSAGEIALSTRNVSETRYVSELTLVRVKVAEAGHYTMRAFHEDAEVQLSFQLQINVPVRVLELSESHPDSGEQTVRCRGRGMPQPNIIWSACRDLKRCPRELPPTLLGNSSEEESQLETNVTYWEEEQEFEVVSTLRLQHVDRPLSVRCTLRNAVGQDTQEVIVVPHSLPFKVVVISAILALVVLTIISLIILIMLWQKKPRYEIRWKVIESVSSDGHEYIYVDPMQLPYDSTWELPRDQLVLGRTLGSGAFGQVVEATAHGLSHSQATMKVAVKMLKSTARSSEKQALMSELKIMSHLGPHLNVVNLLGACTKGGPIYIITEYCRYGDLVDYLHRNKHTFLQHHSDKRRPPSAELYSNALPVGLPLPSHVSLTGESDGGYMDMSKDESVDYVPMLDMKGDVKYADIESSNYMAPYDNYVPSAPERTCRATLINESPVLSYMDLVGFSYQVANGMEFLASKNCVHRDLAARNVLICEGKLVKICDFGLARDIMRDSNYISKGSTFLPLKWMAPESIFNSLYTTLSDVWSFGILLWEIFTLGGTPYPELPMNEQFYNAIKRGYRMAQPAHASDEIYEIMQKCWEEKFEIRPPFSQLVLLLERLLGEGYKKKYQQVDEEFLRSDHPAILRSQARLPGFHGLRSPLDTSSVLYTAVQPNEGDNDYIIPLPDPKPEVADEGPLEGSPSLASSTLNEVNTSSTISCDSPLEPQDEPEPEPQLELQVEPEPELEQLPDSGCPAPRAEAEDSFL
# Experiment: Inhibition of PDGFRbeta tyrosine kinase activity in PDGF-BB-stimulated human SF-539 cells after 60 mins by ELISA
# Type: cell-based
# Conditions: not given
# Outline: as §1
row,IC50,SMILES
1,> 300 µM,Cc1ccccc1Cc1cc2c(Nc3ccc(Cl)cc3)nc(N)nc2[nH]1
2,> 300 µM,Cc1ccccc1Cc1cc2c(Nc3ccc(Cl)cc3F)nc(N)nc2[nH]1
3,146 µM,COc1ccc(OC)c(Cc2cc3c(Nc4ccc(Cl)cc4F)nc(N)nc3[nH]2)c1
4,44.3 µM,COc1ccc(OC)c(Cc2cc3c(Nc4ccc(Cl)cc4)nc(N)nc3[nH]2)c1
5,193 µM,Nc1nc(Nc2ccc(Cl)cc2F)c2cc(Cc3cccc4ccccc34)[nH]c2n1

# Target: T1, Vascular endothelial growth factor receptor 2
# Experiment: Ratio of Sunitinib IC50 to compound IC50 for VEGFR2 tyrosine kinase activity in VEGF-stimulated human U251 cells
# Type: cell-based
# Conditions: U-251
# Outline: as §2
row,Ratio IC50,SMILES
1,189,COc1ccc(OC)c(Cc2cc3c(Nc4ccc(Cl)cc4F)nc(N)nc3[nH]2)c1
2,39,Nc1nc(Nc2ccc(Cl)cc2F)c2cc(Cc3cccc4ccccc34)[nH]c2n1
